≈ marks a conversion by molar mass, not a printed value.
What was measured:
[1] = Inhibitory effect on the proliferation of human T-lymphoblast molt/4F cells; format: functional
Procedure, shortened: (§1)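 7.5 × 10^4 cells in growth medium were exposed in microplate wells to a range of compound concentrations. Proliferation ran 72 h at 37 °C under humidified, CO2-controlled conditions, followed by Coulter counter cell counts. IC50 is the compound concentration giving 50% inhibition of proliferation.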

MT4 [2] = experiment: Inhibitory effect on the proliferation of human T-lymphocyte MT-4 cells; format: functional, cell-based
Procedure, shortened: (§2)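 MT-4 cells (7.5 × 10^4 per well) in growth medium were incubated with graded compound concentrations for 120 h at 37 °C in a humidified CO2 atmosphere. Cell viability was assessed by trypan blue dye exclusion. IC50 is the concentration required for 50% inhibition of proliferation.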

L1210 [3] = experiment: Inhibitory effect on the proliferation of murine leukemia L1210 cells; format: functional, cell-based; settings: Mus musculus
Procedure, shortened: (§3)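 5 × 10^4 cells were suspended in growth medium in microplate wells with varying concentrations of compound. They grew for 48 h at 37 °C in a humidified CO2-controlled atmosphere and were then counted in a Coulter counter. IC50 is the concentration inhibiting cell proliferation by 50%.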

[4] = Inhibitory effect on the proliferation of murine mammary carcinoma FM3A cells; format: functional, cell-based; settings: Mus musculus; procedure, shortened: as §3
Raji [5] = experiment: Inhibitory effect on the proliferation of human B-lymphoblast Raji cells; format: functional, cell-based; procedure, shortened: as §1
L1210 [6] = experiment: Inhibitory effect on the proliferation of murine leukemia L1210 cells.; format: functional, cell-based; settings: Mus musculus; procedure, shortened: as §3
Raji [7] = experiment: Inhibitory effect on the proliferation of human B-lymphoblast Raji cells.; format: functional, cell-based; procedure, shortened: as §1
[8] = Inhibitory effect on the proliferation of T-lymphoblast molt/4F cells.; format: functional; settings: Homo sapiens; procedure, shortened: as §1
MT4 [9] = experiment: Inhibitory effect on the proliferation of human T-lymphocyte MT-4 cells.; format: functional, cell-based; procedure, shortened: as §2

| SMILES | IC50 [1] [mg/L] | IC50 (MT4 [2]) [mg/L] | IC50 (L1210 [3]) [mg/L] | IC50 [4] [mg/L] | IC50 (Raji [5]) [mg/L] | IC50 (L1210 [6]) [mg/L] | IC50 (Raji [7]) [mg/L] | IC50 [8] [mg/L] | IC50 (MT4 [9]) [mg/L] |
| --- | --- | --- | --- | --- | --- | --- | --- | --- | --- |
| COc1cccc(OC/C=C(\C)CC/C=C(\C)C2=CC(=O)C(C)(C)O2)c1 | 35.9 (≈ 101 µM) | 34 (≈ 95.4 µM) | 36.3 (≈ 102 µM) | 45.9 (≈ 129 µM) | 45.8 (≈ 128 µM) | – | – | – | – |
| C/C(=C\COc1ccccc1)CC/C=C(\C)C1=CC(=O)C(C)(C)O1 | 35.2 (≈ 108 µM) | 29.4 (≈ 90.1 µM) | – | 44.2 (≈ 135 µM) | – | 38.7 (≈ 119 µM) | 40.3 (≈ 123 µM) | – | – |
| C/C(=C\COc1c(Cl)cccc1Cl)CC/C=C(\C)C1CC(=O)C(C)(C)O1 (stereo not given) | 50.5 (≈ 127 µM) | 32.5 (≈ 81.8 µM) | 58 (≈ 146 µM) | 51.2 (≈ 129 µM) | – | – | 59.9 (≈ 151 µM) | – | – |
| C/C(=C\COc1ccc2ccc(=O)oc2c1)CC/C=C(\C)C1=CC(=O)C(C)(C)O1 | – | – | – | 53.7 (≈ 136 µM) | – | 39.7 (≈ 101 µM) | 25.2 (≈ 63.9 µM) | 28.5 (≈ 72.2 µM) | 15.6 (≈ 39.5 µM) |
| C/C(=C\COc1ccccc1)CC/C=C(\C)C1CC(=O)C(C)(C)O1 (stereo not given) | 27.6 (≈ 84 µM) | 43.1 (≈ 131 µM) | 64 (≈ 195 µM) | 59 (≈ 180 µM) | 50.7 (≈ 154 µM) | – | – | – | – |
| COc1cccc(OC/C=C(\C)CC/C=C(\C)C2CC(=O)C(C)(C)O2)c1 (stereo not given) | 33.8 (≈ 94.3 µM) | 51.5 (≈ 144 µM) | 66.5 (≈ 186 µM) | 68.7 (≈ 192 µM) | 50 (≈ 139 µM) | – | – | – | – |
| C/C(=C\COc1ccc2ccccc2c1)CC/C=C(\C)C1CC(=O)C(C)(C)O1 (stereo not given) | 26.9 (≈ 71.1 µM) | – | – | 38.4 (≈ 101 µM) | – | 24.9 (≈ 65.8 µM) | 47.9 (≈ 127 µM) | – | 48.8 (≈ 129 µM) |
| C/C(=C\COc1ccc2ccc(=O)oc2c1)CC/C=C(\C)C1CC(=O)C(C)(C)O1 (stereo not given) | – | – | – | 54.2 (≈ 137 µM) | – | 64.5 (≈ 163 µM) | 50.7 (≈ 128 µM) | 24.2 (≈ 61 µM) | 42.9 (≈ 108 µM) |
| C/C(=C\COc1ccc2ccc(=O)oc2c1)C1CC(=O)C(C)(C)O1 (stereo not given) | – | – | – | 215 (≈ 655 µM) | – | 211 (≈ 643 µM) | 226 (≈ 688 µM) | 97.5 (≈ 297 µM) | 107 (≈ 326 µM) |
| C/C(=C\COc1ccc2ccccc2c1)CC/C=C(\C)C1=CC(=O)C(C)(C)O1 | 51.6 (≈ 137 µM) | – | – | 56.4 (≈ 150 µM) | – | 47.4 (≈ 126 µM) | 63.2 (≈ 168 µM) | – | 38.6 (≈ 103 µM) |
| COc1ccc(OC/C=C(\C)CC/C=C(\C)C2=CC(=O)C(C)(C)O2)cc1 | 38.6 (≈ 108 µM) | 33.9 (≈ 95.1 µM) | 40.2 (≈ 113 µM) | 43.8 (≈ 123 µM) | 43 (≈ 121 µM) | – | – | – | – |
| C/C(=C\COc1c(Cl)cccc1Cl)CC/C=C(\C)C1=CC(=O)C(C)(C)O1 | 27.4 (≈ 69.3 µM) | 15.5 (≈ 39.2 µM) | 30.7 (≈ 77.7 µM) | 35.3 (≈ 89.3 µM) | 26.2 (≈ 66.3 µM) | – | – | – | – |
| C/C(=C\COc1ccc2ccc(=O)oc2c1)C1=CC(=O)C(C)(C)O1 [GEIPARVARIN] | – | – | – | 7.87 (≈ 24.1 µM) | – | 5.31 (≈ 16.3 µM) | 8.25 (≈ 25.3 µM) | 7.92 (≈ 24.3 µM) | 1.64 (≈ 5.03 µM) |

From ChEMBL document CHEMBL1126046, “Geiparvarin analogues. 3. Synthesis and cytostatic activity of 3(2H)-furanone and 4,5-dihydro-3(2H)-furanone congeners of geiparvarin, containing a geraniol-like fragment in the side chain” (J Med Chem, 1992)
